In ChEMBL document CHEMBL4732028, “Structural modifications that increase gut restriction of bile acid derivatives” (RSC Med Chem, 2021):
Calls of active or inactive are those of the source. The rule behind the calls is not given here.

What was measured:
[1] = target: T1, G-protein coupled bile acid receptor 1 (Homo sapiens, UniProt Q8TDU6); experiment: Agonist activity at recombinant human TGR5 expressed in CHO cells assessed as increase in cAMP accumulation after 30 mins by TR-FRET assay; format: functional, cell-based
T1 sequence (Q8TDU6 whole entry): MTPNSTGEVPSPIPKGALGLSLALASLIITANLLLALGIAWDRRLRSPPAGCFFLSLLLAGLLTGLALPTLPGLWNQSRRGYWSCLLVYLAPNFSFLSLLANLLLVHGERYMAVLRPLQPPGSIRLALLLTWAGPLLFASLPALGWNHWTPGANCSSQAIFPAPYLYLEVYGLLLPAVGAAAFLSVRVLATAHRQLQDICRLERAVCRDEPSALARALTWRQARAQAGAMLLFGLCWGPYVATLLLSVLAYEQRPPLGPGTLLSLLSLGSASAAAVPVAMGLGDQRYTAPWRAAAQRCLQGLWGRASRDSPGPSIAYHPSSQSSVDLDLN

[2] = Apparent permeability of the compound across apical to basolateral side in human Caco-2 cells; format: ADME, cell-based
[3] = Apparent permeability of the compound across basolateral to apical side in human Caco-2 cells; format: ADME, cell-based
[4] = AUC in C57BL/6 mouse at 5 mg/kg, po measured up to 120 mins by LC-MS/MS analysis; format: ADME, organism-based; set-up: route oral, dose 5 mg/kg, time <=120; conditions: in vivo
[5] = Drug recovery in C57BL/6 mouse feces at 5 mg/kg, po measured after 24 hrs by LC-MS/MS analysis; format: ADME, organism-based; conditions: read-out: Drug recovery
[6] = target: T2, Bile acid receptor (Homo sapiens) (UniProt Q96RI1); experiment: Agonist activity at FXR (unknown origin)
T2 sequence (whole entry): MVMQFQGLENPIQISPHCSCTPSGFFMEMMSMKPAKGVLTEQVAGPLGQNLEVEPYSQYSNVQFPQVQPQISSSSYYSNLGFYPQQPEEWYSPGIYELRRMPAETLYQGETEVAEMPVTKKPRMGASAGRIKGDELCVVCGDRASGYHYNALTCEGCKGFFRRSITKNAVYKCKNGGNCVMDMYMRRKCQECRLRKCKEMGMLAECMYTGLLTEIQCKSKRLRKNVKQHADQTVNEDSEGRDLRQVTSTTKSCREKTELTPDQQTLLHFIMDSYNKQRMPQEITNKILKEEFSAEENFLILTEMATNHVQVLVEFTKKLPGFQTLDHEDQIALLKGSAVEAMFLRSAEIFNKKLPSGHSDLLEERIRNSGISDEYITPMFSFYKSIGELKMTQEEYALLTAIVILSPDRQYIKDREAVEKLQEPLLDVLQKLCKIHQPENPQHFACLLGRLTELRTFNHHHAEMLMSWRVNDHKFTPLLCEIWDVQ

[7] = target: T3, Vitamin D3 receptor (Homo sapiens) (UniProt P11473); experiment: Agonist activity at VDR (unknown origin)
T3 sequence (whole entry): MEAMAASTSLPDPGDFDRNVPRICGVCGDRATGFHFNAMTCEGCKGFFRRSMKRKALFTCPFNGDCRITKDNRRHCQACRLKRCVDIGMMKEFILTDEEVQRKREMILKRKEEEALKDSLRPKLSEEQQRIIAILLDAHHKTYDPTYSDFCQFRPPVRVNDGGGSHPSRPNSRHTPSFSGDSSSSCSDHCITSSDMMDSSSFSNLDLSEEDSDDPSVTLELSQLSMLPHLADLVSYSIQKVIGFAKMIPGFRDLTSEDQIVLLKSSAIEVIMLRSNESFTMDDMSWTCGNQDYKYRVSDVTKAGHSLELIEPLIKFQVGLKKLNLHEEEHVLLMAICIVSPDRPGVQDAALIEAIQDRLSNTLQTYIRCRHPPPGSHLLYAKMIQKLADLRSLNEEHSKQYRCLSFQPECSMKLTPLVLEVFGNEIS

[8] = test system: HEK293; experiment: Cytotoxicity against human HEK293 cells at 10 uM; format: cell-based; conditions: hek293, 10 µM
[9] = test system: Clostridioides difficile; experiment: Inhibition of TCA-induced Clostridioides difficile RPRE2 spore germination at 50 uM measured once every minute for 20 mins by microplate reader analysis; format: functional
In short: (§1)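 Germination of C. difficile spores was induced with 2000 μM taurocholate (TCA), and test compound was added to inhibit it.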

[10] = test system: Clostridioides difficile; experiment: Inhibition of TCA-induced Clostridioides difficile RPRE2 spore germination at 200 uM measured once every minute for 20 mins by microplate reader analysis; format: functional; in short: as §1

| Compound | EC50 [1] [nM] | AUC at 2 h [4] [ng·h/mL] | dose excreted at 24 h [5] [%] | also measured |
| --- | --- | --- | --- | --- |
| CO[C@@H]1C[C@@H]2C[C@H](O)CC[C@]2(C)[C@H]2CC[C@]3(C)[C@@H]([C@H](C)CCC(=O)O)CC[C@H]3[C@H]12 | 76.8 | – | – | – |
| Cc1nnc(CC[C@@H](C)[C@H]2CC[C@H]3[C@@H]4[C@H](O)C[C@@H]5C[C@H](O)CC[C@]5(C)[C@H]4CC[C@]23C)o1 | – | 45800 | 0.5 | Papp A→B [2]: 2.6 ×10⁻⁶ cm/s; Papp B→A [3]: 1.5 ×10⁻⁶ cm/s |
| CO[C@@H]1C[C@@H]2C[C@H](O)CC[C@]2(C)[C@H]2CC[C@]3(C)[C@@H]([C@H](C)CCc4nnc(C)o4)CC[C@H]3[C@H]12 | – | 25700 | 7.1 | Papp A→B [2]: 0.27 ×10⁻⁶ cm/s; Papp B→A [3]: 0.12 ×10⁻⁶ cm/s; Activity [6]: inactive; Activity [7]: inactive; Activity [8]: Non-Toxic |
| CO[C@@H]1CC[C@@]2(C)[C@@H](C1)C[C@@H](OS(=O)(=O)[O-])[C@@H]1[C@@H]2CC[C@]2(C)[C@@H]([C@H](C)CCc3nnn[n-]3)CC[C@@H]12.[Na+].[Na+] | – | 4840 | 89.1 | inhibition [9]: Active |
| CO[C@@H]1CC[C@@]2(C)[C@@H](C1)C[C@H](O)[C@@H]1[C@@H]2CC[C@]2(C)[C@@H]([C@H](C)CCC(=O)N3CCCC3)CC[C@@H]12 | – | 29600 | 3 | – |
| CO[C@@H]1C[C@@H]2C[C@H](O)CC[C@]2(C)[C@H]2CC[C@]3(C)[C@@H]([C@H](C)CCC(=O)N(CCCNC(=O)[C@H](O)[C@@H](O)[C@H](O)[C@H](O)CO)CCCNC(=O)[C@H](O)[C@@H](O)[C@H](O)[C@H](O)CO)CC[C@H]3[C@H]12 | 567 | – | – | – |
| CO[C@@H]1CC[C@@]2(C)[C@@H](C1)C[C@H](OS(=O)(=O)[O-])[C@@H]1[C@@H]2CC[C@]2(C)[C@@H]([C@H](C)CCC(=O)N3CCCC3)CC[C@@H]12.[Na+] | – | 14300 | 29.1 | inhibition [9]: Active |
| CO[C@@H]1CC[C@@]2(C)[C@@H](C1)C[C@@H](O)[C@@H]1[C@@H]2CC[C@]2(C)[C@@H]([C@H](C)CCc3nn[nH]n3)CC[C@@H]12 | – | – | – | inhibition [9]: Active |
| CO[C@@H]1C[C@@H]2C[C@H](O)CC[C@]2(C)[C@H]2CC[C@]3(C)[C@@H]([C@H](C)CCC(=O)NC[C@H](O)[C@@H](O)[C@H](O)[C@H](O)CO)CC[C@H]3[C@H]12 | 33.3 | 1520 | 11.7 | inhibition [10]: inactive |
| CO[C@@H]1CC[C@@]2(C)[C@@H](C1)C[C@@H](O)[C@@H]1[C@@H]2CC[C@]2(C)[C@@H]([C@H](C)CCc3nnn[n-]3)CC[C@@H]12.[Na+] | – | 37700 | 7.7 | – |
| CO[C@@H]1C[C@@H]2C[C@H](O)CC[C@]2(C)[C@H]2CC[C@]3(C)[C@@H]([C@H](C)CCC(=O)N(C)C[C@H](O)[C@@H](O)[C@H](O)[C@H](O)CO)CC[C@H]3[C@H]12 | 62.3 | 1250 | 39.7 | inhibition [10]: inactive |
